Screens deposited in PubChem by several laboratories.
STAT1 blocker: reduces IFN-gamma driven STAT1 reporter signal; NIH 3T3 STAT1-luciferase reporter, luminescence; inhibition, % at 5.5 µM; 200,000 compounds, 0.35% hits; AID 920;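 active = inhibition above a set limit, the mean inhibition across all tested compounds plus 3 SD, cut at about 34% in these data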;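 also: 0% = IFN-gamma with DMSO and 100% = IFN-gamma with 300 µM nifuroxazide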
Cl transport mod: modulates chloride dependent transport by human KCC2; B-score of Tl+ flux slope (higher = more flux/activation; lower = inhibition) at 10 µM; Q9H2X9; KCC2 cells, thallium flux FluoZin-2 fluorescence; 190,000 compounds, 2.2% hits;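 active = thallium flux slope and its plate-corrected score both differing from the plate sample mean at a set confidence after two filtering rounds, in either direction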;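 also: slope of fluorescence scaled to starting intensity during 10 to 20 s after thallium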
STAT3 inh-1: inhibitors of IL-6 induced STAT3 signaling | U3A cells, IL-6 STAT3-luciferase reporter, luminescence; host cell line lacks STAT1 | inhibition, % at 5.5 µM | 190,000 compounds, 0.89% hits | AID 862;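 active = inhibition above the mean inhibition across all screened compounds plus 3 SD, cut at about 44% in these data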;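 also: 0% = DMSO only wells and 100% = 100 µM nifuroxazide control wells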
STAT1 act: STAT1 signaling activation. activation (% of control), % at 5.5 µM. NIH 3T3 STAT1-luciferase reporter, IFN-gamma, luminescence; 100% = IFN-gamma alone, no compound. AID 932. 200,000 compounds, 2.6% hits;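 active = activation above the screen-wide mean activation plus 3 SD, cut at about 130% in these data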;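 also: raw ratio to IFN-gamma control signal so 100% means no change and 0% no light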
HSV augment: HSV replication enhancement; AID 1956; 220,000 compounds, 0.005% hits; maximum fold increase; HSV replication augmentation in cells, fold increase; in the data active = maximum fold increase above about 1.5; tested in PC3 cells
STAT3 act: increases IL-6 driven STAT3 reporter signal; U3A cells, IL-6 STAT3-luciferase reporter, luminescence; 100% = signal with IL-6 EC80 alone; activation (% of control), % at 5.6 µM; 190,000 compounds, 0.91% hits;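 active = activation above the screen-wide mean of compound activation plus 3 SD, cut at about 130% in these data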;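 also: 0% = background luminescence of wells with medium and substrate only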
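Material: STAT3-luciferase reporter U3A cells; Probe or stimulus: IL-6 (33 ng/mL); Incubation: compound pre-incubation 1 h before IL-6, then 6 h stimulation at 37 °C; Technique: luminescence from STAT3-driven luciferase reporter; Evaluation: % activation versus median of IL-6-stimulated wells; Controls: IL-6-only high control.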
STAT3 inh-2: STAT3 inhibition, confirmation assay | shares compounds with STAT3 inh-1 | U3A cells, IL-6 STAT3 luciferase reporter, luminescence; cell line lacks STAT1 | inhibition, % at 5.7 µM | 1,200 compounds, 45% hits;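 active = inhibition above the hit cutoff computed for the primary STAT3 screen, cut at about 44% in these data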;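 also: 0% = IL-6 plus DMSO and 100% = IL-6 plus nifuroxazide control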
NFkB inh STAT3ct: NF-kappaB inhibition in STAT3 inhibitor counter-screen | 1,200 compounds, 36% hits | HEK293T NF-kB luciferase reporter, TNF-alpha induced | shares compounds with STAT3 inh-1 | inhibition, % at 5.7 µM;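 active = inhibition above the mean of solvent-only control wells plus 3 SD, cutoff set per campaign, cut at about 13% in these data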;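 also: 0% = TNF-alpha with DMSO and 100% = TNF-alpha with MG high control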
STAT1 inh 2: counter-screen for STAT3 inhibitors: STAT1 inhibition | shares compounds with STAT3 inh-1 | NIH 3T3 STAT1-luciferase reporter, IFN-gamma induced, luminescence | inhibition, % at 5.7 µM | 1,200 compounds, 27% hits;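 active = inhibition above the mean plus 3 SD of solvent-only control wells, limit set per screening run, cut at about 16% in these data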;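 also: 0% = DMSO with IFN-gamma and 100% = nifuroxazide control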
* marks the source's active call; other numbers are inactive results; i = inactive; . = no result shown. An excerpt weighted towards active compounds, which were near 5.5% of everything screened.

SMILES	STAT1 blocker	Cl transport mod	STAT3 inh-1	STAT1 act	HSV augment	STAT3 act	STAT3 inh-2	NFkB inh STAT3ct	STAT1 inh 2
O=C(Nc1ccc(S(=O)(=O)Nc2ccc(F)cc2)cc1)c1ccc(CN2CCOCC2)cc1	6	0.81	80*	92	i	35	84*	30*	14
O=C(Nc1c(Cl)cccc1Cl)c1cc(=O)n(Cc2ccccc2)c(=O)[nH]1	-3	0.48	-7	103	i	110	.	.	.
COc1ccc(CN(C)C(C)C(=O)Nc2ccc(S(=O)(=O)N3CCCC3)cc2)c(OC)c1OC (stereo unspecified)	26	-0.011	45*	75	i	64	32	3	18*
Cn1c(=O)oc2cc(S(=O)(=O)N3CCCC(C(=O)N4CC=C(c5ccccc5)CC4)C3)ccc21 (stereo unspecified)	23	-1.4	56*	79	.	58	44*	6	12
CCC1=Nc2cc(C(=O)NCCCOC)ccc2Sc2ccccc21	-8	-0.56	-11	107	i	115	.	.	.
CCCCN1C(C)=CC(=C2C(=O)c3ccccc3C2=O)C=C1C	18	0.76	71*	82	i	43	16	-26	-132
CC1(C)Cc2ccccc2C(N/N=C/c2ccc(Cl)cc2)=N1	1	0.0078	18	99	i	85	.	.	.
CCOC(=O)N1CCC(NC(=O)C2CCCN(Cc3nc(-c4cccc(Cl)c4)oc3C)C2)CC1 (stereo unspecified)	25	-0.81	54*	77	i	60	38	13*	24*
O=C(CCCC(=O)N1CCN(c2ccccc2F)CC1)N1CCN(c2ccccc2F)CC1	-11	.	3	110	i	98	.	.	.
CN(C)c1ccc(-c2nnc(-c3cccs3)o2)cc1	25	-0.47	55*	75	i	56	11	-28	-137
Cc1ccc(-c2cc(C(=O)NCCCN3CCOCC3)no2)cc1	12	0.073	56*	89	i	57	8	-15	-14
Cc1cc(/C=C2/SC(=S)N(c3ccc([N+](=O)[O-])cc3)C2=O)c(C)n1-c1cccnc1	4	0.97	2	96	i	102	.	.	.
CCOC(=O)N1CCN(C(=O)CSCC(=O)Nc2nc(-c3ccc(-c4ccccc4)cc3)cs2)CC1	0	-0.19	72*	100	i	44	73*	15*	-8
O=C(COC(=O)C12CC3CC(CC(C3)C1)C2)Nc1nc2c(F)c(F)c(F)cc2s1	1	0.0094	3	99	i	98	.	.	.
CC1CCCN(C(=O)c2ccc(S(=O)(=O)N3CCC(c4nc5ccccc5s4)CC3)cc2)C1 (stereo unspecified)	-4	0.64	53*	106	i	57	50*	14*	18*
COc1ccc(-c2noc(CCCC(=O)O)n2)cc1	33	0.32	57*	70	i	56	45*	30*	11
CC(C)(C)C(=O)NCCc1nc(-c2ccccc2)no1	.	.	.	.	i	.	.	.	.
COC(=O)c1sccc1N/N=C/c1cccc(OC)c1O	-4	1.3	60*	104	i	49	19	-9	-3
Cc1noc(C)c1S(=O)(=O)N(C)CC(=O)Nc1ccc(F)cc1	5	.	10	96	i	97	.	.	.
COc1ccc(C)cc1S(=O)(=O)N(C)CC(=O)Nc1ccccc1	10	1.8	12	91	i	93	.	.	.
CC(=O)c1ccc(OCCOc2ccc(C#N)cc2)cc1	.	0.63	.	.	i	.	.	.	.
COc1ccccc1C/C(N)=N/OC(=O)c1ccc2c(c1)OCO2	-7	.	6	106	i	98	.	.	.
O=C(NCc1ccc(F)cc1)c1cc(-c2ccco2)on1	-10	0.27	1	105	i	101	.	.	.
COc1ccccc1CNC(=O)CSc1cc(=O)n(C)c2ccccc12	7	-0.39	22	93	i	89	.	.	.
COc1ccc(CNC(=O)Cc2nn(C)c(=O)c3ccccc23)cc1	27	0.13	51*	75	i	59	48*	13*	25*
SMILES	STAT1 blocker	Cl transport mod	STAT3 inh-1	STAT1 act	HSV augment	STAT3 act	STAT3 inh-2	NFkB inh STAT3ct	STAT1 inh 2
COc1ccc(-c2cc(C(=O)OC3CCOC3=O)c3ccccc3n2)cc1 (stereo unspecified)	7	0.75	16	94	i	88	.	.	.
Cc1cc(NC(=O)c2cccc(COc3ccc(Br)cc3)c2)no1	15	1.3	49*	86	i	63	19	41*	-15
O=C(Nc1ccc2c(c1)CCC2)c1cc(=O)[nH]c2ccccc12	.	0.66	.	.	i	.	.	.	.
COc1ccccc1/C=C/C(=O)OCC(=O)c1c(N)n(C)c(=O)n(C)c1=O	2	0.085	3	97	i	99	.	.	.
Fc1cccc(Cl)c1CNCc1ccccc1Cl	-5	0.73	4	105	i	100	.	.	.
COc1ccc(-c2nc3ccccc3[nH]2)cc1	15	0.068	60*	86	i	50	37	2	-45
CC12CC(NC(=O)N1c1cccc(C(=O)N3CCN(c4ccccc4)CC3)c1)c1ccccc1O2 (stereo unspecified)	-8	-0.86	2	107	i	101	.	.	.
c1ccc(C(Cc2nc(-c3ccncc3)no2)c2ccccc2)cc1	-15	-0.87	65*	114	.	48	52*	7	-11
COc1ccc(NS(=O)(=O)c2cccc(NC(=O)c3ccc(S(=O)(=O)N4CCCCCC4)cc3)c2)cc1	20	-0.7	61*	82	i	49	69*	23*	25*
Cc1ccnc(NC(=O)Nc2cccc(F)c2)c1	-41	0.98	46*	138*	i	62	-7	-28	-130
Cc1cc(NC(=O)c2cc(-c3ccco3)on2)nn1Cc1ccc(Cl)cc1	-2	-0.27	63*	101	.	52	58*	13*	-8
CCCCCn1c(=O)[nH]c2cc(C(=O)N3CCN(Cc4ccc5c(c4)OCO5)CC3)ccc2c1=O	15	.	87*	86	i	28	88*	42*	23*
COc1ccc(C(=O)Nc2ccccc2C(=O)N/N=C/c2ccco2)cc1	29	3.7	48*	74	i	60	2	18*	20*
CCS(=O)(=O)c1ccc(N=Nc2ccc(O)c3ncccc23)c(OC)c1	-2	0.02	55*	104	i	56	16	-5	-18
CN(C)/C=C/C(=O)c1cnc(-c2ccc(Cl)cc2)s1	-36	-0.49	43*	133*	i	68	13	-33	-66
Cn1c(CNc2nc3ccccc3n2C)nc2ccccc21	-13	1.1	4	114	i	100	.	.	.
O=C(NCCc1ccccc1)C1CCC(CNc2nc(=S)[nH]c3ccccc23)CC1 (stereo unspecified)	-6	0.82	3	104	i	99	.	.	.
